Where “and” joins values, the source holds several entries; their conditions need not be identical. Equal entries are not always repeated. The whole screen tested about 350,000 compounds, of which about 300 (0.086%) were called active. The entries come from a sample that favours actives as a whole. Values without a mark were called inactive.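 Rule for the calls: active = mean inhibition across replicates of 30% or more, regardless of how many single replicates reach that level; inconclusive = mean under 30% yet at least half of replicates reach 30%; inactive = the rest.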

The test in a line: blockers of fibronectin fibrillogenesis by fibroblasts – AH1F cells, Alexa488-fibronectin fluorescence, plate reader, primary screen (AID 743247).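 Note: positive control wells lacked labelled fibronectin entirely.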 Particulars: Alexa488-fibronectin deposition fluorescence, overnight, at 12.6 µM, stronger effect = higher value. A digest of the protocol: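 Material: AH1F fibroblast monolayer depositing Alexa488-labelled fibronectin into matrix / Amount: 10000 AH1F cells per well / Signal: fluorescence 485/525 nm / Medium: DMEM, 2% serum / Compound: single dose, pinned / Incubation: 1 h cell adhesion before compound, then overnight fibronectin incubation / Reagent: Alexa488-FN, 24 nM final / Read-out: inhibition of fibronectin deposition signal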
The inhibition is the drop in the measured response relative to a control, in per cent. In the case of `CC(C)NC(=O)N[C@H]1CC[C@H](CC(=O)NCCCN(C)C)O[C@H]1CO`, the inhibition is -22.3%. The result for `CC(=O)c1ccc(Nc2nc(C(N)c3ccccc3Cl)cs2)cc1` (centres undefined) reads -5.17%; that for `O=C(C[C@@H]1CC[C@@H](NC(=O)C2CC2)[C@@H](CO)O1)NCc1ccccc1Cl`, -5.16%; that for `C[C@H](CO)N1C[C@H](C)[C@@H](CN(C)C(=O)Cc2ccccn2)Oc2cc(-c3cccc(C(=O)N(C)C)c3)ccc2S1(=O)=O`, 3.4%. Consider `c1ccc(-c2ccc(C3[C@@H]4CN(Cc5cccnc5)C[C@H]3N4)cc2)cc1` (some centres undefined), for which the inhibition is -4.82% and -10.1%.

In the case of `O=C(Nc1cc(F)ccc1F)N[C@H]1CC[C@H](CCn2cc(C3CCCC3)nn2)O[C@@H]1CO`, the inhibition was -1.92%.

Consider `C[C@@H]1COCc2cn(nn2)CC[C@H](C)C(=O)N1`, for which the inhibition was -2.55%. For `CN(C)CC(=O)N[C@@H]1CC[C@H](CCn2cc(C3CCCC3)nn2)O[C@H]1CO`, the inhibition is 5.53%.

Consider `CCC(=O)N(C)C[C@H]1Oc2ncc(-c3ccc(C#N)cc3)cc2C(=O)N([C@@H](C)CO)C[C@H]1C`, for which the inhibition was -1.88%. `C[C@@H]1CC(=O)N[C@H](c2ccccc2)C/C=C\C[C@H](c2ccccc2)NC1=O`: the inhibition is -9.6%. As for `COc1ccc(-c2ccccc2[C@H]2[C@@H](CO)N(C(=O)c3cccnc3)[C@H]2C#N)cc1`, the inhibition was 0.791%. As to `Cc1ccc(Nc2nc(N)nc(CSc3nnc(C)s3)n2)cc1`, the inhibition was -6.84%. The result for `COc1ccc(-c2ccc3c(c2)O[C@@H](CN(C)CC2CCOCC2)[C@@H](C)CN([C@@H](C)CO)S3(=O)=O)cc1` reads 5.61%; that for `O=C(C[C@@H]1C=C[C@@H](NC(=O)c2cccnc2)[C@H](CO)O1)NCc1ccncn1`, 11.1%. Regarding `CCC(=O)Nc1ccc2c(c1)C(=O)N(C)C[C@@H](OC)[C@@H](C)CN(C(=O)CN(C)C)[C@@H](C)CO2`, the inhibition is 2.05%. The result for `CC(C)NC(=O)N(C)C[C@H]1Oc2ccc(N(C)C)cc2CC(=O)N(C)C[C@@H]1C` reads -2.09%; that for `CNC(=O)C[C@@H]1CC[C@@H]2[C@H](COc3ccc(NC(=O)c4cccs4)cc3C(=O)N2C)O1`, -9.79%; that for `CC(=O)N1[C@H](CO)[C@H](c2ccccc2)[C@H]1CN(C(=O)c1ccccc1F)C(C)C`, -2.39%. The result for `C[C@H](CO)N1C[C@H](C)[C@@H](CN(C)S(C)(=O)=O)Oc2cc(C#CC3CC3)ccc2S1(=O)=O` reads 5.58%. For `COc1ccc(S(=O)(=O)N2C[C@@H](O)COC[C@H]3O[C@@H](CC(=O)NCCN4CCCCC4)CC[C@@H]32)cc1`, the inhibition is -7.51%. The result for `COc1ccc2c3c(n(C)c2c1)[C@H](CO)N(C(C)=O)CC31CN(Cc2ccc(Cl)cc2)C1` reads 9.57%; that for `NC(c1ccccc1)c1csc(NC(=O)Nc2cccc(C(F)(F)F)c2)n1` (centres undefined), 0.914%. Regarding `O=C(C[C@H]1CC[C@@H]2[C@H](COC[C@@H](O)CN2CC2CC2)O1)NCC1CC1`, the inhibition was -7.99%.

`CCCN1[C@H](CO)[C@H](c2ccc(C#CC3CCCCC3)cc2)[C@@H]1CNC(=O)C1CC1`: the inhibition was -11.7%. The result for `CNC[C@@H]1Oc2ccc(NC(C)=O)cc2CC(=O)N(C)C[C@@H]1C` reads -0.299%. The result for `Cc1ccc(S(=O)(=O)Nc2ccc3c(c2)C(=O)N([C@@H](C)CO)C[C@@H](C)[C@@H](CN(C)Cc2ccc(C(F)(F)F)cc2)OCCCC[C@@H](C)O3)cc1` reads 7.11%.

In the case of `CCCC(=O)Nc1ccc2c(c1)OC[C@H](C)N(CCc1ccccc1)C[C@H](C)[C@@H](OC)CN(C)C2=O`, the inhibition is -9.33%. The result for `CC(=O)c1ccc(Nc2nc(C(N)c3ccccc3)cs2)cc1` (centres undefined) reads 30.3% (active). The result for `CC[C@@H]1CC=CC[C@H](C)Oc2ccccc2C(=O)N(C)[C@H](Cc2ccccc2)C(=O)N1` (mixture of isomers) reads -1.05%; that for `C[C@H]1CN(C)C(=O)c2cccc(N(C)C)c2O[C@@H]1CN(C)C`, -26.9%. The result for `C[C@@H]1CN([C@@H](C)CO)C(=O)Cc2cc(NC(=O)Nc3ccc4c(c3)OCO4)ccc2O[C@H]1CN(C)S(=O)(=O)c1ccccc1` reads 0.36%; that for `COc1ccc2c3c(n(C)c2c1)[C@H](CO)NCC31CN(Cc2cc(F)ccc2F)C1`, -4.09%; that for `NC(=O)C1(Nc2ccccc2Cl)CCCC1`, -0.504%.

Turning to `Cc1ccccc1S(=O)(=O)N[C@@H]1CC[C@@H](CCNS(=O)(=O)c2cccc(F)c2)O[C@H]1CO`, the inhibition is -1.75%. The result for `C[C@@H]1COCc2cnnn2CC[C@H](Cc2ccccc2)C(=O)N1` reads -8.72%; that for `CC(C)NC(=O)N(C)C[C@H]1Oc2c(cccc2N(C)C)C(=O)N(C)C[C@H]1C`, 0.739%. The result for `CO[C@H]1CN(C)C(=O)c2cc(NS(=O)(=O)c3ccccc3)ccc2OC[C@@H](C)N(Cc2nccs2)C[C@@H]1C` reads -0.524%; that for `N#Cc1ccc(-c2ccc(C3[C@@H]4CN(S(=O)(=O)c5cccc(Cl)c5)C[C@H]3N4)cc2)cc1` (some centres undefined), -6.82%; that for `CS(=O)(=O)Nc1ccc2c(c1)[C@H]1C[C@@H](CC(=O)N3CCOCC3)O[C@@H](CO)[C@H]1O2`, -0.107%. The result for `Cc1ccc(CS(=O)(=O)c2ncc(Cl)c(C(=O)Nc3nnc(C)s3)n2)cc1` reads 0.254%; that for `C[C@@H]1CN(C)C(=O)c2cccc(N(C)C)c2O[C@H]1CN(C)S(C)(=O)=O`, -2.39%.

Take `CNC[C@@H]1Oc2ccc(N(C)C)cc2CC(=O)N(C)C[C@@H]1C`: the inhibition was 2.18%. `COc1ccc2c3c(n(C)c2c1)[C@H](CO)N(C)CC31CN(S(=O)(=O)c2cccc(C)c2)C1`: the inhibition is 11.9%. Consider `CC(=O)NC[C@H]1[C@H](c2ccc(C3=CCCCC3)cc2)[C@@H](CO)N1C(=O)NC(C)C`, for which the inhibition was -4.24%.
